Assay outcomes (PubChem)
NSD2 HMT inh = inhibitors of human histone methyltransferase NSD2 | NSD2 peptide methylation, AlphaScreen, 120 min | inhibition, % at 12.5 µM | 310,000 tested, 0.54% active | AID 743445; in the data active = inhibition above about 50%
Target sequence (O96028 whole entry, looked up): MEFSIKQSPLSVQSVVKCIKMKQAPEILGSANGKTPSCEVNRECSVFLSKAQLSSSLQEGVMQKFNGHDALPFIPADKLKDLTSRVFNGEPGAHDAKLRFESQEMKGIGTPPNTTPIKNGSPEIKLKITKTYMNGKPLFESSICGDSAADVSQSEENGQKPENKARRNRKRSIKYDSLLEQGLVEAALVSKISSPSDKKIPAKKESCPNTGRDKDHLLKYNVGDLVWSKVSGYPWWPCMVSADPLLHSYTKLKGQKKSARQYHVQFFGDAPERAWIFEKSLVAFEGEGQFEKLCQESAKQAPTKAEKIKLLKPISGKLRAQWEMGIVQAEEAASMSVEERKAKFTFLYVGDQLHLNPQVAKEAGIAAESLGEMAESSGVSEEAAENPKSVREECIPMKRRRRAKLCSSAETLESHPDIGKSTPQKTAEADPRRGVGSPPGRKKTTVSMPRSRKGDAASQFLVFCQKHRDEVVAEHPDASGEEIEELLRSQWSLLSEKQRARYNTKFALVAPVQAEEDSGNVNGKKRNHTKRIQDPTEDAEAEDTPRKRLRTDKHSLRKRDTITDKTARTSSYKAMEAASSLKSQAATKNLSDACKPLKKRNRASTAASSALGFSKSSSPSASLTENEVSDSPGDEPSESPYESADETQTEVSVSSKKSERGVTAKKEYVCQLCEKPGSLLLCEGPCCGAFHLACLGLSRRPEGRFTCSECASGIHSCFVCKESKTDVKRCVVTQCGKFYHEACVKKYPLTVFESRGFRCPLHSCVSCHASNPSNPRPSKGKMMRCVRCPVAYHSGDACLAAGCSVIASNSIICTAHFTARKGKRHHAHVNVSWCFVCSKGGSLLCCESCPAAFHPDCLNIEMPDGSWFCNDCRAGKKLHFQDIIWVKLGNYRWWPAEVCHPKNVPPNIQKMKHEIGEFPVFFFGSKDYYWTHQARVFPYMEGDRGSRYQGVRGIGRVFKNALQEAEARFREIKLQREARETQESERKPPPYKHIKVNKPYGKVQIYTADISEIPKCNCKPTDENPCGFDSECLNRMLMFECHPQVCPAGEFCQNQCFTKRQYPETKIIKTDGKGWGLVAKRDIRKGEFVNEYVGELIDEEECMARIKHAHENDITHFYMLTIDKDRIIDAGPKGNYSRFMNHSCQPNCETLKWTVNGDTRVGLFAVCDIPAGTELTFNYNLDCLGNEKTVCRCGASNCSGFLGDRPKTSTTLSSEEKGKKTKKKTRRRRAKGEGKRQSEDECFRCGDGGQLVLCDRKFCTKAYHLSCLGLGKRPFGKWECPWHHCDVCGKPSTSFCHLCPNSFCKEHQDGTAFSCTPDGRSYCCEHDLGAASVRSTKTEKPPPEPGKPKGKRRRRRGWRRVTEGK
Wnt bcat act = Wnt/beta-catenin pathway activation; Wnt/beta-catenin reporter cell assay, activator, plate reader; activation, % at 9.35 µM; 300,000 tested, 1.2% active; in the data active = activation above about 30%, passing the limit was not always enough;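 also: 0% = neutral control wells and 100% = positive control wells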
MITF act = activators of MITF-driven TRPM1 promoter activity in SK-MEL-5 cells. SK-MEL-5 TRPM1-promoter luciferase, 24 h; % of positive control, neutral wells = 0. activation, % at 12.5 µM. 300,000 tested, 0.75% active. AID 588334;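 active = mean activation of at least 80% with every replicate also reaching 80%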;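 also: 0% = neutral control wells and 100% = parthenolide positive control wells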
Casp6 inh = caspase-6 (human) enzyme inhibition; purified caspase-6, Z-VEID-R110 cleavage fluorescence; inhibition, % at 12.5 µM; 350,000 tested, 0.53% active; AID 686996;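 active = mean inhibition across replicates at least about 35%, with every replicate also reaching that limit, limit read from the data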;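 also: 0% = median of neutral control wells and 100% = no fluorescence left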
esBAF inh = inhibitors of esBAF chromatin remodeling in mouse ES cells. Bmi1-luciferase knock-in reporter, 24 h; 100% = twice the neutral-well signal. reporter increase, % at 12.5 µM. 350,000 tested, 2% active; in the data active = activation above about 40%;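 also: 0% = median of the plate's neutral control wells and 100% = double that signal; a rise in the Bmi1 reporter signal indicates esBAF inhibition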
Xi reactivation = activators of X-chromosome reactivation in mouse fibroblasts | XiGFP mouse fibroblasts, % GFP-positive cells imaging, 3 d; cells co-treated with 5-aza-dC sensitizer; scaled so ellipticine positive control = 100% | activation, % at 7.58 µM | 360,000 tested, 0.055% active | AID 743238;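 active = mean normalized replicate activation at least 10% and every replicate at or above 10%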;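 also: 0% = median of on-plate neutral control wells and 100% = ellipticine 6 µM median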
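System: SV40-immortalized XiGFP fibroblast cells, line 68-5-11 / Incubation: 3-day compound exposure, then 15 min fixation at room temperature / Compound: single concentration per compound, delivered by pin transfer / Buffer or medium: DMEM plus 5-aza-dC sensitizer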
Alpha artifact = interferes with AlphaScreen signal, flagging NSD2 false positives | AID 1053174 | AC35, µM (doses to about 10 µM), inactives show top-dose activity change, negative = signal loss | AlphaScreen artifact counterscreen, preloaded methylated H4 peptide | shares compounds with NSD2 HMT inh | 1,500 tested, 9.4% active; call rule not given here
Numbers without * were called inactive; ? = inconclusive; nt = no result shown; + = active, no number. Compounds with a hit are over-represented: about 3% of the library has one in this group of screens.

SMILES	NSD2 HMT inh	Wnt bcat act	MITF act	Casp6 inh	esBAF inh	Xi reactivation	Alpha artifact
COC(=O)/C(=C\c1ccc(O)cc1)c1nc2ccccc2[nH]1	0	5	3	-2	nt	0	nt
CC(C)(C)c1cc[n+](C2=C([O-])c3ccccc3C(=O)/C2=N\S(=O)(=O)c2cccs2)cc1	62*	-5	nt	33	nt	0	-6%
O=C(C1CCOCC1)N1CC2(C1)[C@@H](c1ccccc1)[C@@H](CO)N2CCC(F)(F)F	nt	nt	nt	-2	nt	0	nt
COc1ccccc1NC(=O)c1ccc(NC(=O)C2COc3ccccc3O2)cc1 (configuration not stated)	76*	-4	9	3	-1	0	1%
COc1ccc(S(=O)(=O)N(C)C[C@@H]2OCCCC[C@H](C)Oc3ccc(NC(=O)Nc4ccc(C(F)(F)F)cc4)cc3C(=O)N([C@@H](C)CO)C[C@H]2C)cc1	nt	nt	nt	3	-3	0	nt
COc1ccc(S(=O)(=O)N(C)C[C@@H]2OCCCC[C@@H](C)Oc3ccc(NC(=O)c4ccccc4)cc3C(=O)N([C@H](C)CO)C[C@H]2C)cc1	nt	nt	nt	-2	-2	0	nt
Cc1ccccc1C1=C/C(=C(\SS/C(C(=O)c2ccc(OCC(=O)O)c(Cl)c2Cl)=C2\C=C(c3ccccc3C)SS2)C(=O)c2ccc(OCC(=O)O)c(Cl)c2Cl)SS1	53*	-4	-1	46*	nt	0	5.2µM*
CNC(=O)C[C@H]1CC[C@H]2[C@@H](COc3ccc(NC(=O)CN(C)C)cc3C(=O)N2C)O1	nt	nt	nt	nt	nt	0	nt
COc1cnc(-c2ccccn2)nc1Oc1cccc(C(F)(F)F)c1	55*	-2	-15	0	nt	0	-9%
CC1CCCCC1NC(=O)COC(=O)c1ccc2c(=O)n3c(nc2c1)CCC3 (configuration not stated)	117*	0	1	0	3	0	-1%
COc1ccc2c3c([nH]c2c1)[C@H](CO)N(S(C)(=O)=O)CC31CCN(CC2CC2)CC1	nt	nt	nt	-10	nt	0	nt
N#C/C(=C\c1ccc(OCc2ccc(Br)cc2)cc1)C(=O)Nc1cccc(C(=O)O)c1	-3	30	47	6	nt	0	nt
COc1cc(NC(C)CCCN)c2ncccc2c1Oc1ccccc1 (configuration not stated)	63*	-11	-4	nt	nt	0	-1%
Nc1c2c(=O)[nH]c(O)cc2nn1-c1ccccc1	100*	-1	-8	40*	-1	0	-3%
CCCCOc1ccc(-c2ncc(N)cn2)cc1	60*	25	nt	1	nt	0	-2%
Cc1nc2scc(C)n2c(=O)c1S(=O)(=O)N1CCN(c2ccccc2)CC1	6	-3	-1	-1	-5	0	nt
COc1ccc(C(=O)NCc2nnc(SCC(=O)Nc3cc(C)cc(C)c3)o2)cc1OC	75*	-4	3	nt	nt	nt	-3%
Cc1oc2c(c1C(=O)c1ccccc1)C(=O)C(=O)c1ccccc1-2	50*	nt	15	nt	?	nt	-18%
O=C(Cc1ccccn1)N1CC(=O)N2[C@@H](CO)[C@H](c3ccc(C#CC4CCCCC4)cc3)[C@@H]2C1	nt	nt	nt	4	nt	0	nt
COc1ccc2c3c([nH]c2c1)[C@@H](CO)N(C(=O)c1cccnc1)CC31CN(C(=O)NC(C)C)C1	nt	nt	nt	2	nt	0	nt
COc1ccc(OCc2cc(C(=O)N3CCN(CC4CC4)CC3)no2)c(Cl)c1	5	17	47	-5	39	0	nt
C[C@H](CO)N1C[C@H](C)[C@H](CN(C)Cc2ccc(C(F)(F)F)cc2)OCCCC[C@H](C)Oc2ccc(NC(=O)CCCN(C)C)cc2C1=O	nt	nt	nt	0	-9	0	nt
O=C(CNC(=O)c1ccccc1)OCC(=O)c1cccs1	0	3	9	7	0	0	nt
COC(=O)c1ccc(CSc2nnc(N)s2)cc1	-1	nt	32	nt	30	nt	nt
CCC(=O)N1C[C@H](C)[C@H](OC)CN(C)C(=O)c2ccc(NC(=O)c3cc(C)on3)cc2OC[C@H]1C	nt	nt	nt	nt	-5	0	nt
O=S(=O)(O)c1cccc2c(N=Nc3ccc(O)c4ncccc34)cccc12	66*	nt	-11	21	-7	nt	-13%
Cc1[nH][nH]c(=O)c1C(c1ccc(-c2cccc(C(=O)O)c2)o1)c1c(C)[nH][nH]c1=O	+	2	10	42*	nt	0	-2%
